The source made the active and inactive calls.
Key:
Mus musculus [1] = experiment: Toxicity in Swiss albino mouse assessed as induction of impairment of motor coordination by measuring reduction in time spent on rota-rod at 60 mg/kg, ip dosed 60 mins before test by rotarod test; assay type: organism-based; conditions: in vivo, 1 h
In short: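 Rotarod in male Swiss mice, i.p. dosing 60 min pre-test: impairment is inability to stay 1 min on a rod turning at 18 rpm, after 3 days of daily training. Mean ± SEM of 2 independent experiments; one-way ANOVA with Dunnett's.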

Mus musculus [2] = experiment: Toxicity in Swiss albino mouse assessed as reduction in spontaneous locomotor activity at 60 mg/kg, ip dosed 60 mins before test and measured after 30 mins; assay type: organism-based; conditions: in vivo, 0.5 h
In short: (§1)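 Spontaneous locomotion: mice dosed i.p. 60 min before being placed individually in an actometer for 30 min. Distance travelled read at 6 and 30 min. Cages cleaned with 70% ethanol between animals. One-way ANOVA with Dunnett's; mean ± SEM of one experiment.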

Mus musculus [3] = experiment: Toxicity in Swiss albino mouse assessed as reduction in spontaneous locomotor activity at 60 mg/kg, ip dosed 60 mins before test and measured after 6 mins; assay type: organism-based; conditions: in vivo, 0.1 h; in short: as §1
Mus musculus [4] = experiment: Toxicity in Swiss albino mouse assessed as effect on motor coordination at 3.75 to 15 mg/kg, ip dosed 60 mins before test by Chimney test; assay type: organism-based; conditions: in vivo, 1 h
In short: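 Chimney test in male Swiss mice after i.p. dosing 60 min earlier: impairment defined as failure to climb backwards up a tube (3 cm inner diameter, 25 cm long) within 60 s. Animals pre-trained once daily for 3 days. One-way ANOVA with Dunnett's.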

Mus musculus [5] = experiment: Antidepressant-like activity in Swiss albino mouse assessed as reduction in immobility time at 7.5 mg/kg, ip dosed 1 hr before test by forced swimming test; assay type: functional, organism-based
In short: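 Male Swiss albino mice (18–24 g), compound i.p. in 0.1% DMSO/0.5% methylcellulose 1 h pre-test. Porsolt swim: cylinder 25 cm high, 10 cm diameter, 10 cm water at 23–25°C, 6 min session; immobility scored over last 4 min. Blind observer; one-way ANOVA with Dunnett's; mean ± SEM.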

Mus musculus [6] = experiment: Toxicity in Swiss albino mouse assessed as reduction in spontaneous locomotor activity at 7.5 mg/kg, ip dosed 60 mins before test; assay type: organism-based; conditions: in vivo, 1 h; in short: as §1
Mus musculus [7] = experiment: Induction of hypothermia in Swiss albino mouse assessed as reduction in body temperature at 30 mg/kg, ip measured after 30 mins post dose; assay type: functional, organism-based
In short: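 Normothermic male Swiss mice; rectal thermistor readings over 180 min. Baseline is the mean of readings 60 and 30 min before dosing; readings at 30, 60, 90, 120 min post-injection; Δt = tf − ti. Test compounds i.p. (DMSO/methylcellulose); 8-OH-DPAT (5 mg/kg) and WAY 100635 (0.1 mg/kg) s.c. in water. Two-way ANOVA, Bonferroni.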

O=C(NCCN1CCN(c2ccc(Cl)c(Cl)c2)CC1)c1ccccn1
Activity (Mus musculus [1]): Toxic | Activity (Mus musculus [2]): Toxic | Activity (Mus musculus [3]): Toxic | Activity (Mus musculus [4]): Non-Toxic | Activity (Mus musculus [5]): Active | Activity (Mus musculus [6]): Non-Toxic | Activity (Mus musculus [7]): Active

Reference: ChEMBL document CHEMBL4177580, “New 5-HT1A, 5HT2A and 5HT2C receptor ligands containing a picolinic nucleus: Synthesis, in vitro and in vivo pharmacological evaluation” (Bioorg Med Chem, 2017)
